# V1R ag counter – V1a receptor agonism, counter-screen for OXTR agonists | activation, % at 3 µM | CHO-V1R cells, Fluo-8 calcium fluorescence, agonist mode; 0% DMSO, 100% 3 nM vasopressin | P37288 | 0.25% of 320,000 active;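 active = activation above the mean activation of all tested compounds plus 3 SD, per screening run, cut at about 20% in these data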;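 also: signal is peak over basal fluorescence ratio across a 100 second FLIPR read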
# Target sequence (P37288 whole entry, looked up): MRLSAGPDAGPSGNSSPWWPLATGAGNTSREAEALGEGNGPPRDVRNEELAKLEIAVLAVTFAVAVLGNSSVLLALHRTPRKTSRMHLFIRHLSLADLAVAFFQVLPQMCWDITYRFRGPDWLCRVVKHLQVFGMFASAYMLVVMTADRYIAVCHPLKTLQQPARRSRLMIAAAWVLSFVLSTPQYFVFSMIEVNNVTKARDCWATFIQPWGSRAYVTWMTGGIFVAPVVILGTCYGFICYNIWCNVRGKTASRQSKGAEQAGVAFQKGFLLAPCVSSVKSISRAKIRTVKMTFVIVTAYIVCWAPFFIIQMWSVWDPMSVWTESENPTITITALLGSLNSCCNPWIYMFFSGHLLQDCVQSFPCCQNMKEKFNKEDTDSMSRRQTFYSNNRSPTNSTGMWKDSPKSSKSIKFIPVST
# CHRM4 antagonist – antagonists of human muscarinic M4 receptor (CHRM4) | P08173 | CHO-hM4 cells, ACh EC80, Fluo-8 calcium fluorescence | inhibition, % at 3 µM | 0.73% of 360,000 active;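 active = inhibition above its plate's cutoff, the mean inhibition of sample wells plus 3 SD, cut at about 27% in these data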;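 also: 0% = acetylcholine EC80 with DMSO and 100% = DMSO without agonist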
# OXTR potentiate – potentiators of human oxytocin receptor | P30559 | CHO-OTR cells, Fluo-8 calcium fluorescence, potentiator mode; 0% = oxytocin EC15, 100% = EC100 | activation, % at 3 µM | 0.061% of 320,000 active | AID 2445;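 active = activation above that plate's cutoff, the mean activation of tested compounds plus 3 SD, cut at about 6.6% in these data, passing the limit was not always enough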;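 also: 100% uses oxytocin at 75 nM as the full agonist control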
#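 System: human OTR in CHO cells; Also added: sub-maximal oxytocin, roughly EC15; Timing: compound 6 min at room temperature before oxytocin, 100 s read; Technique: Fluo-8 intracellular calcium fluorescence, ex 470-495, em 515-575 nm; Controls: oxytocin EC15 low and EC100 high; Replication: singlicate.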
# CHRM4 PAM – potentiates acetylcholine response at human M4 receptor. 0.4% of 360,000 active. activation, % at 3 µM. P08173. CHO-K1 hM4/Gqi5, Fluo-8 calcium fluorescence, ACh EC20; 0% = ACh EC20, 100% = maximal ACh;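 active = activation above its plate's cutoff, the mean activation of sample wells plus 3 SD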
# OXTR ag – agonists of human oxytocin receptor; P30559; CHO-OTR cells, Fluo-8 calcium fluorescence; normalized: DMSO 0%, oxytocin 100%; activation, % at 3 µM; 0.32% of 320,000 active; AID 2435;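 active = activation above the mean of all tested compounds plus 3 SD, cutoff set per screening run, cut at about 20% in these data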;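 also: peak over basal fluorescence ratio from a 100 s FLIPR kinetic read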
# M4 ag – agonists of human muscarinic M4 receptor (CHRM4); activation, % at 3 µM; P08173; CHO-K1 hM4/Gqi5, Fluo-8 calcium fluorescence; vehicle 0%, full acetylcholine response 100%; AID 624127; 0.14% of 360,000 active;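 active = activation above the run mean over all test wells plus 3 SD, cut at about 32% in these data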;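 also: peak over basal fluorescence ratio per well then scaled between controls; 0% = DMSO wells and 100% = acetylcholine at EC100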
# * hit, by the source's call; · = no result shown; ! = a repeat was not active. A selection: hits, their analogues and other compounds. The true share with any hit is near 1.5%.
SMILES,V1R ag counter,CHRM4 antagonist,OXTR potentiate,CHRM4 PAM,OXTR ag,M4 ag
CCOc1ccc(NC(=O)CN2C(=O)NC(CCc3ccccc3)C2=O)cc1OCC (stereo unspecified),1,-15,4,10,0,1
O=C(Nc1ccc(F)c(Cl)c1)C1CCCN(C2=NS(=O)(=O)c3ccccc32)C1 (stereo unspecified),1,-10,-7,24*,1,2
Cc1cc(C)nc(Nc2nc3ccccc3o2)n1,1,-10,-7,-6,1,0
COc1cc(NC(=S)Nc2ccccn2)c(OC)cc1Cl,-1,0,-15,-4,-2,-1
COc1ccc(C(=O)NCCCCCCNC(=O)c2ccc(OC)cc2)cc1,-1,-10,-6,0,0,13
Cc1nn(-c2ccccc2)c(C)c1NC(=O)COC(=O)c1cc(Br)ccc1O,0,31*,-8,-3,0,20
O=C(CN1CCc2ccccc2C1)Nc1ccccc1C(=O)NC1CC1,0,0,-5,-3,-1,3
O=C(Nc1ccc2c(c1)OCO2)Nc1ccc(Br)cn1,1,4,-10,41*,1,6
CCCNC(=O)c1ccc2snnc2c1,1,-8,-10,15,-1,0
Cc1ccc(C)c(N/C(N)=N/c2nc(C)cc(C)n2)c1,26*,66*,-18,-41,21*,91*
Cc1cccc(NC(=O)COC(=O)c2cccc3c2C(=O)c2ccccc2C3=O)c1C,-1,57*,-12,-32,-2,-1
Cc1cc(=O)n2nc(N3CCCC(C(=O)Nc4cccc(C)c4C)C3)sc2n1 (stereo unspecified),·,2,·,1,·,1
C=CCC[C@H](Cc1ccc(F)cc1)C(=O)OC[C@@H](Cc1c[nH]c2ccccc12)NC(=O)[C@H](CC=C)CC(=O)N(CCO)Cc1ccccc1,0,45*,-9,-3,0,10
COc1cc2ccccc2cc1C(=O)OCC(=O)N(C)c1c(N)n(Cc2ccccc2)c(=O)[nH]c1=O,0,3,-6,3,0,1
O=C(CCN1CCN(S(=O)(=O)c2cccc([N+](=O)[O-])c2)CC1)Nc1ccccc1F,3,4,-6,-2,1,1
Cc1onc(-c2ccccc2)c1C(=O)NC(=S)NNC(=O)c1ccncc1,1,5,-5,5,-2,-2
CSc1ccc(OC2(C)CCN(Cc3ccc4c(c3)OCCO4)C2)cc1 (stereo unspecified),·,9,·,-6,·,3
CCn1c2ccccc2nc2cc3c(cc21)c(Cl)c(=O)c1ccccc13,·,-5,·,-4,·,1
COc1ccc(S(=O)(=O)Cc2ccc(C(=O)NCCCN(C)c3ccccc3)o2)cc1,1,28*,-7,-16,-1,7
CC1CCCN(c2ccc(C(=O)OCC(=O)N3c4ccccc4Sc4ccccc43)cc2[N+](=O)[O-])C1 (stereo unspecified),0,30*,2,-32,0,-1
Fc1ccccc1COc1ccc(Br)cc1CNCc1ccncc1,2,37*,-8,-11,1,19
COc1cccc(Nc2nc(C(N)Cc3ccc(F)cc3)cs2)n1 (stereo unspecified),·,14,·,6,·,35*
COc1ccc(Cl)cc1NC(=O)CN(C)C(=O)CCc1nc2ccccc2c(=O)[nH]1,1,1,-2,5,1,3
CC(=O)NC(=O)NC1OC(=O)C(Cl)=C1Cl (stereo unspecified),1,-15,-8,17*,0,1
COc1cc(C#Cc2c(-c3cncn3C)n(C)c3ccc(-c4ccc(CN5CCOCC5)cc4)cc23)cc(OC)c1,0,30*,-2,-10,0,5
SMILES,V1R ag counter,CHRM4 antagonist,OXTR potentiate,CHRM4 PAM,OXTR ag,M4 ag
CCC1CCCCN1CCNS(=O)(=O)c1ccc2c(c1)oc(=O)n2C (stereo unspecified),1,29*,-4,-14,0,0
CCc1nnc(NC(=O)c2ccc(COc3cccc(C)c3)o2)s1,0,-11,-9,12,1,3
Cn1nc(C(=O)NCc2ccco2)c2ccccc2c1=O,-1,-2,-5,23*,1,2
Cc1ccccc1C(OCCN(C(C)C)C(C)C)c1ccccc1 (stereo unspecified),0,99*,2,-15,2,2
COc1ccc(C(=O)OCC(=O)NCCCc2ccccc2)c(OC)c1,1,11,-13,-4,-1,3
CC(=NNC(=O)c1ccncc1)c1ccc2ccccc2c1O,·,11,·,-13,·,57*
O=C(OCC(=O)N1CCN(C(=O)COC(=O)c2ccc(O)cc2O)CC1)c1ccc(O)cc1O,0,-7,-4,5,-1,0
CCCCNC(=O)c1cc2c(=O)n(CC)c3ccccc3c2s1,0,-3,-6,4,-1,2
CC(=O)/C(=N\Nc1ccccc1)Sc1cccc2cccnc12,0,9,-3,1,-2,-2
CCN(CC)C(=O)c1cccc(-c2csc(C(O)c3ccc(F)c(F)c3)n2)c1 (stereo unspecified),·,6,·,-9,·,11
Nc1c(C(=O)c2ccc(Cl)cc2)sc2nc3c(cc12)CCC3,-1,10,-7,23*,0,1
CC(C)c1ncc(S(=O)(=O)c2ccc(C(F)(F)F)cn2)c(N)n1,-2,-1,-11,13,0,0
Cc1cc(C)nc(/N=C(\N)Nc2ccc(F)c([N+](=O)[O-])c2)n1,8,26,-18,-24,12,55*
CC(C)Sc1cc(N2CCCC2)nc(-c2ccccc2)n1,0,2,-8,6,-2,0
OC[C@H]1O[C@@H](c2nc(-c3ccc4[nH]ccc4c3)no2)[C@H](O)[C@@H](O)[C@H]1O,·,-4,·,16*,·,1
COC(=O)C1CCCCN1C(=O)c1cc(COc2cccc3cnccc23)on1 (stereo unspecified),14,16,-16,-10,10,20
COC(=O)C(Cc1ccc(OC(=O)c2ccc(Cl)cc2)cc1)N1Cc2ccccc2C1=O (stereo unspecified),10,28*,-20,-13,13,10
CN(C)CCCN(C(=O)c1ccc2c(c1)OCCO2)c1nc2cc3c(cc2s1)OCO3,1,8,-3,15,2,3

# Assay outcomes: PubChem BioAssay, The Scripps Research Institute Molecular Screening Center
